Assay results from ChEMBL document CHEMBL1649452, “The chromosomal toxin gene yafQ is a determinant of multidrug tolerance for Escherichia coli growing in a biofilm” (2009).
In brackets after ≈: the same amount, converted by molar mass. Activity calls are given as the source filed them. No cut-off for these calls is given here.

Key:
[1] = test system: Escherichia coli; test: Antimicrobial activity against yafQ gene-deficient Escherichia coli K-12 BW25113 by broth microdilution method; format: functional
How it was run: (§1)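 Broth microdilution MIC per CLSI protocol; wild-type and ΔyafQ strains from Keio collection, stored at −70°C in LB with 8% DMSO, cultured on LB agar at 37°C.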

[2] = test system: Escherichia coli; test: Antimicrobial activity against Escherichia coli K-12 BW25113 by broth microdilution method; format: functional; how it was run: as §1
[3] = test system: Escherichia coli; test: Bactericidal activity against Escherichia coli K-12 BW25113 biofilm harboring pCA24N ptac::yafQ plasmid assessed as log reduction of viable cells after 24 hrs pretreated with 5 uM of IPTG for 4 hrs; format: functional, organism-based
How it was run: (§2)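 Biofilms grown 24 h at 37°C, 125 rpm, 95% humidity on Calgary device pegs from ~1.0 × 10^7 CFU/ml inoculum. Strain carries IPTG-inducible pCA24N vector, grown with 30 μg/ml chloramphenicol. Biofilms were rinsed, then induced 4 h at 37°C, 125 rpm in LB with chloramphenicol and 5 μM IPTG before twofold antibiotic dilutions. Survivors were recovered by sonication in LB plus 1% Tween 20 and plated; mean log killing calculated.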

[4] = test system: Escherichia coli; test: Bactericidal activity against yafQ gene-deficient Escherichia coli K-12 BW25113 biofilm assessed as log reduction of viable cells after 24 hrs; format: functional, organism-based
How it was run: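 Biofilms grown on the 96-peg polystyrene lid of a Calgary biofilm device. Inoculum was a 1.0 McFarland suspension diluted 30-fold in growth medium (~1.0 × 10^7 CFU/ml). Grown 24 h at 37°C, 125 rpm, 95% humidity, then saline-rinsed and exposed to twofold antibiotic dilutions. Rinsed twice, sonicated 5 min in LB + 1% Tween 20, plated on LB agar ≥24 h at 37°C. Mean log killing taken from viable counts.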

[5] = test system: Escherichia coli; test: Bactericidal activity against yafQ gene-deficient Escherichia coli K-12 BW25113 stationary-phase planktonic cell assessed as log reduction of viable cells after 24 hrs; format: functional, organism-based
How it was run: (§3)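 Stationary-phase planktonic cells from LB grown 18–20 h at 225 rpm, 37°C, then pelleted and resuspended at 2× concentration in fresh medium. 100 μl cells added to 100 μl of 2× twofold antibiotic dilutions. Starting counts by viable plating. Recovery, dilution and counting as for biofilms (LB + 1% Tween 20, LB agar ≥24 h at 37°C); mean log killing calculated.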

[6] = test system: Escherichia coli; test: Bactericidal activity against yafQ gene-deficient Escherichia coli K-12 BW25113 biofilm assessed as log reduction of viable cells after 24 hrs relative to wild-type Escherichia coli K-12 BW25113; format: functional
How it was run: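 Biofilms grown 24 h at 37°C, 125 rpm, 95% humidity on Calgary device pegs from ~1.0 × 10^7 CFU/ml inoculum (1.0 McFarland diluted 30-fold). After a saline rinse, biofilms went into twofold antibiotic dilutions, were rinsed twice, and sonicated 5 min in LB with 1% Tween 20. Survivors were counted on LB agar after ≥24 h at 37°C. Mean log killing compared with wild type; significance required ≥50-fold difference and non-overlapping SDs.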

[7] = test system: Escherichia coli; test: Bactericidal activity against Escherichia coli K-12 BW25113 stationary-phase planktonic cell assessed as log reduction of viable cells after 24 hrs; format: functional, organism-based; how it was run: as §3
[8] = test system: Escherichia coli; test: Effect on survival of Escherichia coli K-12 BW25113 biofilm harboring pCA24N ptac::yafQ plasmid assessed as increase in cell survival after 24 hrs pretreated with 5 uM of IPTG for 4 hrs relative to wild-type Escherichia coli K-12 […]; format: functional; how it was run: as §2

SMILES | MIC [1] [µg/mL] | MIC [2] [µg/mL] | Activity [3] | Activity [4] | Activity [5] | FC [6] | Activity [7] | fold change (FC) [8]
C[C@H]1c2cccc(O)c2C(=O)C2=C(O)[C@]3(O)C(=O)C(C(N)=O)=C(O)[C@@H](N(C)C)[C@@H]3[C@@H](O)[C@@H]21.O [DOXYCYCLINE] | 3 | 4 | Active | Active | – | – | – | –
Cc1nnc(SCC2=C(C(=O)O)N3C(=O)[C@@H](NC(=O)Cn4cnnn4)[C@H]3SC2)s1 [CEFAZOLIN] | 4 (≈ 8.8 µM) | 4 (≈ 8.8 µM) | inactive | – | Active | 2400 | Active | 10000
NC[C@H]1O[C@H](O[C@H]2[C@H](O)[C@@H](O[C@H]3O[C@H](CO)[C@@H](O)[C@H](N)[C@H]3O)[C@H](N)C[C@@H]2N)[C@H](N)C[C@@H]1O [TOBRAMYCIN] | 2 (≈ 4.28 µM) | 1.5 (≈ 3.21 µM) | inactive | – | Active | 760 | Active | 3300
CO[C@H]1/C=C/O[C@@]2(C)Oc3c(C)c(O)c4c(O)c(c(/C=N/N5CCN(C)CC5)c(O)c4c3C2=O)NC(=O)/C(C)=C\C=C\[C@H](C)[C@H](O)[C@@H](C)[C@@H](O)[C@@H](C)[C@H](OC(C)=O)[C@@H]1C [RIFAMPIN] | 16 (≈ 19.4 µM) | 16 (≈ 19.4 µM) | Active | Active | – | – | – | –
